For data set [1], the system named is Mus musculus. Briefly: Toxicity in nude BALB/C mouse assessed as mortality at 200 mg/kg, po qd for 14 days. On the set-up: dose 200 mg/kg, route oral. The class given is organism-based. The following applies: in vivo, 336 h. Put shortly:
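Male BALB/C nude mice (18−20 g) carried subcutaneous A549 implants in the right axilla. Dosing began once tumors reached 100−300 mm³, 13 days after implantation. Animals were randomized into groups of 6 per treatment and 10 controls, then given 200 mg/kg by gavage once daily for 14 consecutive days. Body weight was recorded every 4 days. Mice were sacrificed on day 29 or 33.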

Data set [2] relates to A549. Put plainly: Antitumor activity against human A549 cells expressing wild type p53 xenografted in nude BALB/C mouse assessed as inhibition of tumor growth at 200 mg/kg, po qd for 14 days. Conditions: A549, 336 h, read-out: TGI; call rule not given here. The class given is functional. The method in brief: (§1)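 Male BALB/C nude mice (18−20 g) had A549 cells implanted subcutaneously in the right axilla. Dosing started on day 13, when tumors reached 100−300 mm³. Mice were randomized (6 per treatment group, 10 controls) and dosed by gavage once daily for 14 days. Caliper tumor volume (TV = 1/2 × a × b²) was taken every 4 days; relative tumor volume was used. Mice were sacrificed on day 29 or 33.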
On the technique in general: Xenograft models place foreign cells or tissue in a host animal.

For a further data set, the system named is NCI-H1299. Briefly: Antiproliferative activity against p53 deficient human NCI-H1299 cells after 72 hrs by MTT assay. The following applies: NCI-H1299, 72 h. The class given is functional, cell-based. The method in brief: (§2)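 Cells seeded at 5−6 × 10⁴ per well and cultured 24 h, then exposed in triplicate wells to a range of compound concentrations for 72 h, with 0.1% DMSO as control. MTT (5 mg/mL solution) was added for 4 h at 37 °C, formazan dissolved in DMSO, absorbance read at 570 nm. Drug-free wells served as blanks; IC50 calculated.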
A general note: Tetrazolium dyes change colour on reduction, which living cells bring about.

Data set [3] has as its system A549. Put plainly: Antiproliferative activity against human A549 cells expressing wild type p53 after 72 hrs by MTT assay. The class given is functional, cell-based. The method in brief: as §2
The next data set deals with U2OS. Briefly: Antiproliferative activity against human U2OS cells expressing wild type p53 after 72 hrs by MTT assay. The class given is functional, cell-based. The method in brief:
as §2

The next data set deals with SAOS-2. Put plainly: Antiproliferative activity against p53 deficient human Saos2 cells after 72 hrs by MTT assay. The class given is functional, cell-based. Conditions: SAOS-2, 72 h. Put shortly: as §2
Data set [4] deals with Tumour suppressor protein p53/Mdm4 (Homo sapiens, UniProt P04637+O15151). Briefly: (§3) Inhibition of p53-MDMX interaction after 1 hr by fluorescence polarization assay. The class given is protein assay. On the technique in general: In fluorescence polarisation assays a small probe gives low polarisation when free and higher when bound to something large.
Chain of Tumour suppressor protein p53/Mdm4 (Homo sapiens, UniProt P04637+O15151) (P04637 whole entry): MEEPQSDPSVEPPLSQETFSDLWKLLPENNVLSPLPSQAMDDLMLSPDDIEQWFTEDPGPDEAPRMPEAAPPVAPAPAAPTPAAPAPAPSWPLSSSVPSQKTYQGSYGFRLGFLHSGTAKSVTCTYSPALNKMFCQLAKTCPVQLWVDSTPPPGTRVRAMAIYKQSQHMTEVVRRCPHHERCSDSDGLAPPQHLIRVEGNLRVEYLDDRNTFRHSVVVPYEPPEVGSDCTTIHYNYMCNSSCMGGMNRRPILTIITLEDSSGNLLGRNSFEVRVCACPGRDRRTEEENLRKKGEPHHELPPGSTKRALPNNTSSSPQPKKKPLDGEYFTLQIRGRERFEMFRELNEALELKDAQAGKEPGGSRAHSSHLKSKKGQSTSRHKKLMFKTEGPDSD
Chain of Tumour suppressor protein p53/Mdm4 (Homo sapiens, UniProt P04637+O15151) (O15151 whole entry): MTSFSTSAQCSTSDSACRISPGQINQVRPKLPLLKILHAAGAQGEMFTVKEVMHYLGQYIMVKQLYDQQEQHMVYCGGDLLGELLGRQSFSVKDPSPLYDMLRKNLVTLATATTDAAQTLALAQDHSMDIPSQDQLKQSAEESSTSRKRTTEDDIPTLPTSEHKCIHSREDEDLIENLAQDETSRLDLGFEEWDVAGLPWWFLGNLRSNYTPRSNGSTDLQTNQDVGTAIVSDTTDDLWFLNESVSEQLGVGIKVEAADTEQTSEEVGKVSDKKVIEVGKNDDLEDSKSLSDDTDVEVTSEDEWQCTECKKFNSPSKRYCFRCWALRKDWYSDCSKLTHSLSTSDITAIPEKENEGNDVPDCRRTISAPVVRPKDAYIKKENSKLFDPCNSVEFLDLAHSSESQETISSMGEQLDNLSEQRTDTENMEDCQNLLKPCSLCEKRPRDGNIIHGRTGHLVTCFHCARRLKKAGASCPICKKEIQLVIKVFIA
Data set [5] addresses Tumour suppressor p53/oncoprotein Mdm2 (Homo sapiens, UniProt Q00987). Briefly: (§4) Inhibition of p53-MDM2 interaction after 1 hr by fluorescence polarization assay. The class given is protein assay.
For data set [6], the target named is Tumour suppressor protein p53/Mdm4 (Homo sapiens, UniProt O15151). The description is as §3. The class given is protein assay.
Chain of Tumour suppressor protein p53/Mdm4 (Homo sapiens, UniProt O15151) (P04637 whole entry): as the sequence (P04637 whole entry) above
Chain of Tumour suppressor protein p53/Mdm4 (Homo sapiens, UniProt O15151) (O15151 whole entry): as the sequence (O15151 whole entry) above
For data set [7], the system named is A549. Put plainly: Induction of apoptosis in human A549 cells expressing wild type p53 after 48 hrs using annexin V-FITC staining by flow cytometry assay. The class given is functional, cell-based. Put shortly: (§5)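 A549 cells (5 × 10⁵ cells/mL) were seeded in six-well plates and treated at 5−20 μM for 48 h. Cells were harvested by trypsinization, washed twice in cold PBS and resuspended in binding buffer. They were stained with annexin V-FITC for 15 min at room temperature, then with PI for 15 min in the dark, and analyzed by flow cytometry; n = 3.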

Data set [8] deals with A549. Put plainly: Induction of apoptosis in human A549 cells expressing wild type p53 at 20 uM after 48 hrs using annexin V-FITC staining by flow cytometry assay. The class given is functional. Put shortly: as §5
Data set [9] deals with A549. Put plainly: Induction of apoptosis in human A549 cells expressing wild type p53 at 10 uM after 48 hrs using annexin V-FITC staining by flow cytometry assay. The class given is functional. The method in brief:
as §5

Data set [10] has as its system A549. Put plainly: Induction of apoptosis in human A549 cells expressing wild type p53 at 5 uM after 48 hrs using annexin V-FITC staining by flow cytometry assay. The class given is functional. The method in brief: as §5
Data set [11] concerns Mus musculus. Put plainly: Toxicity in human A549 cells expressing wild type p53 xenografted nude BALB/C mouse assessed as reduction of body weight at 300 mg/kg, po qd for 14 days. The following applies: in vivo, 336 h. Set-up: dose 300 mg/kg, route oral. The class given is organism-based. Put shortly:
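Subcutaneous A549 xenografts (right axilla) in male BALB/C nude mice (18−20 g). From day 13 (tumors 100−300 mm³), the compound was given by gavage once daily for 14 days (6 animals per group; vehicle control group). Body weight was recorded every 4 days during treatment.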

The test system of data set [12] is A549. Briefly: Antitumor activity against human A549 cells expressing wild type p53 xenografted in nude BALB/C mouse assessed as inhibition of tumor growth at 300 mg/kg, po qd for 14 days. The class given is functional. Conditions: A549, 336 h, read-out: TGI. The method in brief: as §1
Data set [13] deals with Tumour suppressor p53/oncoprotein Mdm2 (Homo sapiens, UniProt P04637+Q00987). The description is as §4. The class given is protein assay.
Chain of Tumour suppressor p53/oncoprotein Mdm2 (Homo sapiens, UniProt P04637+Q00987) (P04637 whole entry): as the sequence (P04637 whole entry) above
Chain of Tumour suppressor p53/oncoprotein Mdm2 (Homo sapiens, UniProt P04637+Q00987) (Q00987 whole entry): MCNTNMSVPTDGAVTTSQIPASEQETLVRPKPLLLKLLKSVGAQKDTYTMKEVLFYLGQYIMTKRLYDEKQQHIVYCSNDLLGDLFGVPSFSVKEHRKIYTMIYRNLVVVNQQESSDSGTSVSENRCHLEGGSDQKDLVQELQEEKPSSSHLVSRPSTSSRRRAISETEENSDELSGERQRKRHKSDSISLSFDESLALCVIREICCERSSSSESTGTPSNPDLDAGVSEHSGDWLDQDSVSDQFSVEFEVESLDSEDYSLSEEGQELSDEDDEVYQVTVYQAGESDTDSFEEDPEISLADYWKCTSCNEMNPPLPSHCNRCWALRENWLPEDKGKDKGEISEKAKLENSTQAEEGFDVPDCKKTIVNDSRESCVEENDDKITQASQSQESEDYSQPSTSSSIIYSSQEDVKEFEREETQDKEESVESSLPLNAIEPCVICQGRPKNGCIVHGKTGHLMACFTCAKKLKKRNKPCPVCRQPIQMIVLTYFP
Setting [14] is: Homo sapiens, A549, 72 h, read-out: IC50.
The mark [15] stands for this setting: Homo sapiens, U2OS, 72 h, read-out: IC50.

The term IC50 denotes the concentration at which inhibition is half-maximal. One may read the Ki as the equilibrium dissociation constant of an inhibitor or competing ligand from its target. Read a low Ki as higher affinity.

Chain of Tumour suppressor p53/oncoprotein Mdm2 (Homo sapiens, UniProt Q00987) (P04637 whole entry): as the sequence (P04637 whole entry) above
Chain of Tumour suppressor p53/oncoprotein Mdm2 (Homo sapiens, UniProt Q00987) (Q00987 whole entry): as the sequence (Q00987 whole entry) above

Take `CC(C)OC1=C(C(=O)c2ccccc2)C(c2ccc(Br)cc2)N(CCCn2ccnc2)C1=O` (stereo not given): the Activity entry in the data set on Mus musculus [1] is recorded as “Non-toxic”. Moreover, the inhibition in vivo at 200 mg/kg in the data set on A549 [2] is 40%. The concentration for half-maximal inhibition (IC50) stood at 18.9 µM in the data set on NCI-H1299, 8.72 µM in the data set on A549 [3] (setting [14]), 24.8 µM in the data set on U2OS (setting [15]) and 23 µM in the data set with SAOS-2.
In the case of `CCCCCOC1=C(C(=O)c2ccccc2)C(c2ccc(Br)cc2)N(CCCn2ccnc2)C1=O` (stereo not given), the Ki result is “Not Active” in [4] and 0.34 µM in data set [5]. Moreover, the IC50 in the data set on NCI-H1299 was found to be 10.3 µM; in the data set on A549 [3] (setting [14]), 7.29 µM; in the data set with U2OS (setting [15]) it was 9.14 µM; in the data set with SAOS-2, 9.99 µM.
For `O=C(C1=C(O)C(=O)N(CCCn2ccnc2)C1c1ccc(Br)cc1)c1ccccc1` (stereo not given), the Ki result in data set [4] is “Not Active”; in data set [5], 0.29 µM. The IC50 was 20 µM in the data set on NCI-H1299, 73.1 µM in the data set with A549 [3] (setting [14]), “Not Active” in the data set with U2OS (u2os) and 31.6 µM in the data set with SAOS-2.
For the compound `CCCCOC1=C(C(=O)c2ccccc2)C(c2ccc(Br)cc2)N(CCCn2ccnc2)C1=O` (stereo not given), the Ki entry in data set [4] is “Not Active”; in data set [5], 0.47 µM. Further, the IC50 in the data set on NCI-H1299 came to 17.1 µM; in the data set on A549 [3] (setting [14]), 18.5 µM; in the data set on U2OS (setting [15]), 32.4 µM; in the data set with SAOS-2 it was 11.6 µM.
For `O=C(C1=C(OC2CCCCC2)C(=O)N(CCCn2ccnc2)C1c1ccc(Br)cc1)c1ccccc1` (stereo not given), the Ki in [6] turned out to be 17.9 µM; in data set [5], 0.49 µM. Besides, the IC50 in the data set on NCI-H1299 came out at 19.9 µM; with A549 [3] (setting [14]), 31.2 µM; in the data set on U2OS (setting [15]) it was 22.4 µM; in the data set with SAOS-2, 29.7 µM.
`O=C(C1=C(OCc2ccccc2)C(=O)N(CCCn2ccnc2)C1c1ccc(Br)cc1)c1ccccc1` (stereo not given): the inhibition constant (Ki) entry was “Not Active” in data set [4] and 2.07 µM in data set [5].
Turning to `CCCOC1=C(C(=O)c2ccccc2)C(c2ccc(Br)cc2)N(CCCn2ccnc2)C1=O` (stereo not given), the Ki in [6] was determined as 9.32 µM; in [5] it was 6.97 µM.
`COc1ccc(C2=N[C@@H](c3ccc(Cl)cc3)[C@@H](c3ccc(Cl)cc3)N2C(=O)N2CCNC(=O)C2)c(OC(C)C)c1` [NUTLIN-3]: the Activity entry in the data set on A549 [7] is “Dose-dependent effect”; in the data set on A549 [8], 15.49%; in the data set on A549 [9], 6.46%; with A549 [10], 0.9%. Besides, the IC50 in the data set on U2OS (setting [15]) was found to be 14.3 µM; in the data set with SAOS-2 it was 31.6 µM.
Turning to `CCOC1=C(C(=O)c2ccccc2)C(c2ccc(Br)cc2)N(CCCn2ccnc2)C1=O` (stereo not given), the inhibition constant Ki is 38.9 µM in [6] and 0.69 µM in data set [5]. The half-maximal inhibitory concentration (IC50) in the data set on NCI-H1299 amounted to 28.9 µM; in the data set on A549 [3] (setting [14]), 35.2 µM; in the data set on U2OS (setting [15]) it was 21.9 µM; in the data set on SAOS-2 it was 31.7 µM.
On to `NC1=C(C(=O)c2ccccc2)C(c2ccc(Br)cc2)N(CCCn2ccnc2)C1=O` (stereo not given), for which the Ki entry in data set [4] is “Not Active”; in data set [5], 0.048 µM. Also, the IC50 in the data set on NCI-H1299 was 168 µM; with A549 [3] (a549), “Not Active”; in the data set on U2OS (setting [15]), 149 µM; in the data set with SAOS-2, 107 µM.
Regarding `COCCOC1=C(C(=O)c2ccccc2)C(c2ccc(Br)cc2)N(CCCn2ccnc2)C1=O` (stereo not given), the results for the inhibition constant Ki in data set [6] and in data set [5] were 2.11 µM and 1.34 µM, respectively.
For `C[C@@H](NC1=C(C(=O)c2ccccc2)[C@@H](c2ccc(Br)cc2)N(CCCn2ccnc2)C1=O)c1ccccc1`, the Activity result was “Non-toxic” with Mus musculus [11]; “Non-toxic” with Mus musculus [1]; “Dose-dependent effect” in the data set with A549 [7]; 17.85% in the data set with A549 [8]; 4.02% with A549 [9]; 0.63% in the data set on A549 [10]. The inhibition in vivo at 300 mg/kg in the data set on A549 [12] worked out at 52.5%. In addition, the inhibition in vivo at 200 mg/kg in the data set on A549 [2] worked out at 40%. Moreover, the inhibitory constant (Ki) entry in data set [4] was “Not Active”. Besides, the IC50 came to 14.4 µM with NCI-H1299, 1.97 µM in the data set on A549 [3] (setting [14]), 28.1 µM with U2OS (setting [15]) and 27.4 µM with SAOS-2.
With `O=C(C1=C(O)C(=O)N(CCCn2ccnc2)C1c1ccc(Br)cc1)c1ccccc1Cl` (stereo not given), the Ki result in [13] was “Not Active”.
Still for that read-out and setting: the value for `O=C(C1=C(O)C(=O)N(CCCn2ccnc2)C1c1ccsc1)c1ccccc1` (stereo not given) was “Not Active”; that for `O=C(C1=C(O)C(=O)N(CCCn2ccnc2)C1c1ccco1)c1ccccc1` (stereo not given) was “Not Active”.

For the origin of these results see ChEMBL document CHEMBL2177011, “Discovery, synthesis, and biological evaluation of orally active pyrrolidone derivatives as novel inhibitors of p53-MDM2 protein-protein interaction” (J Med Chem, 2012).
